# Most compounds without a hit are left out; they make up all but 4.3% or so of the library.
# FLuc inh counter – counter-screen for luciferase assay inhibitors: firefly luciferase inhibition; hit rate 1.5% among 200,000; inhibition, % at 10 µM; P08659; ATPLite firefly luciferase biochemical luminescence, 10 min;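 active = inhibition above about 50% when tested at 10 µM, limit read from the data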
# Target sequence (P08659 whole entry, looked up): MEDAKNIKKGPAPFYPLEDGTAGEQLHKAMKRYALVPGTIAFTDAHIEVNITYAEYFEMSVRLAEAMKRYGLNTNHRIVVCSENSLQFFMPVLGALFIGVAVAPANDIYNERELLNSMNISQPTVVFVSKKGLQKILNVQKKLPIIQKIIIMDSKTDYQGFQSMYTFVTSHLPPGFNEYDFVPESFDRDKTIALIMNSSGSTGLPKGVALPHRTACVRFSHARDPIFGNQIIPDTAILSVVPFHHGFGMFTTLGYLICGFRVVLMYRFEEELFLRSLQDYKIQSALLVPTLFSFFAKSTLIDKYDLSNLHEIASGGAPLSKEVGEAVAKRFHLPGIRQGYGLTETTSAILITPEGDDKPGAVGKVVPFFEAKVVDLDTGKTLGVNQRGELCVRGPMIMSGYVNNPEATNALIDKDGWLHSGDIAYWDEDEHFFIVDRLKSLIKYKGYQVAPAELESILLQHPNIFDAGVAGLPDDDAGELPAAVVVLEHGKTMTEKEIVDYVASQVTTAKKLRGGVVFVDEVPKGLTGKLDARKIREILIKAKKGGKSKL
# FLuc stim CS – firefly luciferase counter-screen for stimulation assays. P08659. ATPlite luciferase biochemical, luminescence, 10 min; 0 = ATP-free wells, 1 = DMSO control. activation factor at 10 µM. 200,000 tested, under 10 active. AID 1027;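 active = luciferase activation factor, scaled between plate controls, of at least 2 with compound at 10 µM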
#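 assay system = Luciferase/luciferin detection reagent, cell-free biochemical luciferase assay | also added = ATP substrate | times = 10 min post-reagent at room temperature | measured by = luminescence from luciferase reaction | measure = luciferase activation, seen as luminescence increase over controls | benchmarks = low control with PBS replacing ATP, high control enzyme plus ATP without compound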
# STAT1 activator – increases IFN-gamma driven STAT1 reporter signal | NIH 3T3 STAT1-luciferase reporter, luminescence; 100% = IFN-gamma alone, no compound | activation (% of control), % at 5.5 µM | hit rate 2.6% among 200,000 | AID 932;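 active = activation above the screen-wide mean activation plus 3 SD, cut at about 130% in these data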
# APP 5'UTR act – activates APP 5'UTR luciferase reporter; SH-SY5Y APP 5'UTR luciferase reporter, luminescence; zero percent = DMSO vehicle wells; activation, % at 2 µM; hit rate 1% among 190,000;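 active = activation above a set limit, based on mean plus 3 SD of controls, cut at about 140% in these data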
# sdo1 growth – compounds rescuing growth of sdo1-depleted yeast, bone marrow failure model; S. cerevisiae sdo1-depleted JHY4D growth rescue, OD600 30 h; stronger effect = higher value; pdr5 snq2 efflux-pump mutant strain; z-score at 10 µM; hit rate 0.21% among 140,000; AID 817;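 active = z-score above 3 at both the 24 hr and the 30 hr optical density reads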
# NF-kB neuron act – compounds increasing NF-kB expression in human neuronal cells | NF-kB reporter expression; stronger effect = higher value | fold change at 12.5 µM | hit rate 1.6% among 190,000; in the data active = fold change above about 3.3
# A number is an active result; - = inactive; . = no result shown.
SMILES,FLuc inh counter,FLuc stim CS,STAT1 activator,APP 5'UTR act,sdo1 growth,NF-kB neuron act
O=C(c1ccccc1)c1cc2ccccc2o1,-,-,131,-,-,-
COC(=O)c1sc(NC(=O)c2ccc(C)o2)nc1C,52,-,-,-,-,-
COc1ccc(OCC(=O)Nc2nc3ccc(NC(C)=O)cc3s2)cc1,-,-,-,-,.,-
CCOc1ccc(Nc2cc(C)nc(N3CCOCC3)n2)cc1,-,-,-,-,-,-
O=C(NC(=S)NC1CCCCCC1)c1cncc(Br)c1,-,-,141.2,-,-,-
Clc1ccc(/C=N/Nc2nnc(-c3ncc[nH]3)c3ccccc23)cc1,75,-,-,-,-,-
O=C(Nc1nccs1)c1ccc(-c2ccc(Cl)cc2Cl)o1,69,-,146,-,-,-
COc1ccc(/C=C2\SC(=N)N(c3nccs3)C2=O)cc1OC,77.3,-,-,-,-,-
CC(=O)c1sc(NC(=O)c2ccccc2F)nc1C,-,-,-,-,-,3.47
COc1cc(/C=N/NC(=O)CC2(C)OCCCO2)ccc1OCc1ccccc1,-,-,-,-,-,-
COc1ccc(NS(=O)(=O)c2ccc(O)c(NC(=O)c3cc4c(C)nn(-c5ccc(F)cc5)c4s3)c2)cc1,-,-,-,-,-,-
COc1ccc(OCC(=O)N/N=C/c2ccsc2)cc1,-,-,-,-,-,-
CCOC(=O)C1CCCN(c2c(Nc3cccc(C)c3)c(=O)c2=O)C1 (configuration not stated),-,-,-,.,-,-
COc1ccc(-c2[nH]n(-c3ccc([N+](=O)[O-])cc3)c(=O)c2C=NCC2CCCO2)cc1 (configuration not stated),-,-,-,-,.,-
COc1cc(NC(=O)COC(=O)C=C(C)C)c(C)cc1[N+](=O)[O-],-,-,-,-,.,-
Cc1ccccc1-c1nc2ccccc2[nH]1,-,-,133,-,-,-
O=C(N/N=C1\C2CN3CCN(C2)CC1(c1ccccc1)C3)c1ccc(F)cc1,-,-,-,-,-,-
O=C(NC1CCCC1)c1n[nH]c2ccccc12,-,-,138,-,.,-
C/C(=N\NC(=O)c1ccccc1)c1ccccc1Br,-,-,-,-,-,-
O=C(NC1CCCCC1)C1Cc2ccccc2CN1S(=O)(=O)c1ccc(F)cc1 (configuration not stated),-,-,-,-,-,-
COCCNC(=O)c1ccc2ccccc2n1,-,-,-,-,-,-
Cc1ccc(N/C=C(/C#N)c2ccsc2)cc1,-,-,134,-,-,-
COc1ccc(-c2nc3ccc(N4CCN(C)CC4)cc3c(=O)[nH]2)cc1,-,-,130,-,.,-
CN(C)/N=C/c1ccc(N2CCOCC2)cc1,63.0,-,-,-,.,-
CCOc1ccc(CCNC(=O)C2CCCN(S(=O)(=O)c3c(C)n[nH]c3C)C2)cc1OCC (configuration not stated),-,-,-,-,-,-
SMILES,FLuc inh counter,FLuc stim CS,STAT1 activator,APP 5'UTR act,sdo1 growth,NF-kB neuron act
O=C(c1ccco1)N1CCN(c2ccc(Cl)cc2)CC1,-,-,134,-,-,-
O=C(/C=C/c1ccc(Cl)cc1Cl)c1ccc[nH]1,51.6,-,-,-,.,-
COc1ccccc1C1CC(=O)NC(C)=C1C(=O)OC(C)C (configuration not stated),-,-,-,-,.,-
Cc1ccnc(SCc2nc3ccccc3s2)n1,-,-,130,-,-,-
Cc1ccc(Nc2nc3c(c(=O)[nH]2)CCCC3)cc1,-,-,-,-,-,-
Cc1cc2nn(-c3cccc4ccccc34)nc2cc1N,-,-,-,-,-,-
O=[N+]([O-])c1nn(-c2ccc3c(c2)OCCO3)n(O)c1=NCc1ccc(F)cc1,-,-,143,-,-,-
O=C(Nc1cccc([N+](=O)[O-])c1)Nc1cccc([N+](=O)[O-])c1,-,-,-,-,.,-
Cn1c(SCc2ccccc2Cl)nc2ccccc21,-,-,141.3,-,-,-
Cc1cc(C(=O)Cn2nnc3ccccc3c2=O)c(C)n1Cc1cccs1,80,-,-,223,-,-
CCN(C(=S)Nc1cc(S(=O)(=O)N2CCOCC2)ccc1Cl)c1cccc2ccccc12,-,-,-,-,-,-
CN1CCN(c2nc(-c3cccs3)cs2)CC1,-,-,-,-,.,-
COc1ccc(-c2cc(=O)c3ccccc3[nH]2)cc1,-,-,-,-,-,-
CC(=O)c1sc(NC(=O)c2ccc(C(C)(C)C)cc2)nc1C,-,-,129.5,-,.,-

# High-throughput results: PubChem BioAssay, several laboratories
